From ChEMBL document CHEMBL3112548, “Synthesis and biological evaluation of novel tetrahydro-β-carboline derivatives as antitumor growth and metastasis agents through inhibiting the transforming growth factor-β signaling pathway” (J Med Chem, 2014)
Calls of active or inactive are those of the source. The calls are words filed in the database; no cut-off is given here.

Key:
[1] = Antiproliferative activity against human PC9 cells at 10 uM after 48 hrs by SRB assay; format: functional; settings: PC-9, 48 h
Procedure, shortened: (§1)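 SRB assay: 1 × 10^4 cells per well in 96-well plates exposed to compound 48 h; fixed with 10% TCA, stained 30 min at room temperature, washed with 1% acetic acid, dye dissolved in 10 mM Tris base, OD 510 nm. Percent inhibition = decrease in absorbance relative to DMSO control wells.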

[2] = molecular target: TGF-beta receptor type-1 (Homo sapiens) (UniProt P36897); assay: Inhibition of TGFbetaR1-mediated smad phosphorylation in human HaCaT cells at 1 uM measured within 24 hrs by dual-luciferase reporter gene assay
[3] = Antimigratory activity against human H1299 cells assessed as inhibition of cell migration after 12 to 24 hrs by transwell migration assay; format: functional, cell-based; settings: NCI-H1299
Procedure, shortened: (§2)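 Transwell chambers, 8 μm pore filters; 5 × 10^5 cells in DMEM in top chamber with compound, 10% FBS medium below, 37 °C, 5% CO2; after 12−24 h non-migrated cells swabbed off, migrated cells fixed, stained with 0.2% crystal violet in PBS and counted in five random 10× fields per membrane. Means ± SD.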

Mus musculus [4] = assay: Toxicity in nude mouse xenografted with human A549 cells assessed as body weight change at 20 mg/kg, ip qd for 60 days measured up to 60 days; format: organism-based; parameters: dose 20 mg/kg, route intraperitoneal; settings: in vivo, 1440 h
Procedure, shortened: (§3)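 Nude mice (5 weeks old, acclimated 1 week) given 5 × 10^5 A549 cells in PBS subcutaneously; at ~10 mm tumor diameter, 15 mice size-matched into three groups (n = 5): DMSO vehicle, 5.0 mg/kg or 20 mg/kg ip in 50 μL DMSO daily for 60 days. Body weight and tumor dimensions measured daily; volume = 0.52 × AB².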

A549 [5] = assay: Antitumor activity against human A549 cells xenografted in nude mouse assessed as suppression of tumor volume at 20 mg/kg, ip qd for 60 days measured up to 60 days; format: functional, organism-based; parameters: dose 20 mg/kg; procedure, shortened: as §3
[6] = Antiproliferative activity against human PC9 cells after 48 hrs by SRB assay; format: functional, cell-based; settings: PC-9, 48 h; procedure, shortened: as §1
[7] = Antiproliferative activity against human H1299 cells after 48 hrs by SRB assay; format: functional, cell-based; settings: NCI-H1299, 48 h; procedure, shortened: as §1
A549 [8] = assay: Antiproliferative activity against human A549 cells after 48 hrs by SRB assay; format: functional, cell-based; settings: A549, 48 h; procedure, shortened: as §1
A549 [9] = assay: Antimigratory activity against human A549 cells assessed as inhibition of cell migration after 12 to 24 hrs by transwell migration assay; format: functional, cell-based; procedure, shortened: as §2
NCI-H1299 [10] = assay: Antimigratory activity against human H1299 cells assessed as reduction in distance at 1 uM after 24 hrs by time-lapse video microscopy; format: functional, cell-based
Procedure, shortened: (§4)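 H1299 cells (5 × 10^4) in 30 mm dishes pretreated with or without compound for 24 h, then tracked by time-lapse microscopy, one frame per 10 min over 10 h; eight random cells per condition; migration distance and speed taken from track plots. Means ± SD, Student's t test.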

NCI-H1299 [11] = assay: Antiproliferative activity against human H1299 cells assessed as cell viability at 1 uM after 12 hrs by SRB assay; format: functional, cell-based
A549 [12] = assay: Antimigratory activity against human A549 cells assessed as decrease in cell migration after 12 hrs by wound healing assay; settings: A549, 12 h
[13] = Antimigratory activity against human H1299 cells assessed as decrease in cell migration after 12 hrs by wound healing assay; settings: NCI-H1299, 12 h
NCI-H1299 [14] = assay: Antimigratory activity against human H1299 cells assessed as reduction of cell velocity at 1 uM after 24 hrs by time-lapse video microscopy; format: functional, cell-based; procedure, shortened: as §4
A549 [15] = assay: Antitumor activity against human A549 cells xenografted in nude mouse assessed as suppression of tumor volume at 5 mg/kg, ip qd for 60 days measured up to 60 days; format: functional, organism-based; parameters: dose 5 mg/kg; procedure, shortened: as §3
4T1 = assay: Antitumor activity against mouse 4T1 cells expressing luciferase allograted in ip dosed Balb/c mouse assessed as suppression of tumor volume compound administered for 20 days measured after 20 days; format: functional, organism-based
Procedure, shortened: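 Female Balb/c mice (6 weeks old) given 5 × 10^4 4T1-luciferase cells into mammary fat pad; after 7 days (~5 mm tumors) 24 mice randomized into DMSO vehicle, 1.0 or 5.0 mg/kg/day ip groups; after 20 days tumor burden quantified as bioluminescence by in vivo imaging. Body weight measured daily. Mean ± SD.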

A549 [16] = assay: Antiproliferative activity against human A549 cells assessed as cell viability at 1 uM after 12 hrs by SRB assay; format: functional, cell-based
Mus musculus [17] = assay: Toxicity in nude mouse xenografted with human A549 cells assessed as body weight change at 5 mg/kg, ip qd for 60 days measured up to 60 days; format: organism-based; parameters: dose 5 mg/kg, route intraperitoneal; settings: in vivo, 1440 h; procedure, shortened: as §3

Sequence of TGF-beta receptor type-1 (Homo sapiens) (P36897 whole entry, looked up): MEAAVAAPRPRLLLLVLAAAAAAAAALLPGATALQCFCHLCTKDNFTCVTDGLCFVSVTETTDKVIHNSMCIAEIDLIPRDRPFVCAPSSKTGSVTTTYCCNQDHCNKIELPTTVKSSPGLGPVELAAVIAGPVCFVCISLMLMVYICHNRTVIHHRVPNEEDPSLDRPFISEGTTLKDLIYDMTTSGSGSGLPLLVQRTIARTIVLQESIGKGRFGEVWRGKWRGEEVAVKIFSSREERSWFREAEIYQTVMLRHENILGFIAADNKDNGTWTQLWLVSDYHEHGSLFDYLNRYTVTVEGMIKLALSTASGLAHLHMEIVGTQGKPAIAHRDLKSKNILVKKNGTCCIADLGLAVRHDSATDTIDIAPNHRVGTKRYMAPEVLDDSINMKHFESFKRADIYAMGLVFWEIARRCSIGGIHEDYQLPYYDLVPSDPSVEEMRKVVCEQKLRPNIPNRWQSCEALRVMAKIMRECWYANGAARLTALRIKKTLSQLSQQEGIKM

Structure (SMILES)	inhibition [2] [%]	inhibition at 10 µM [1] [%]	further results
O=Cc1ccc(CC(=O)N2CCc3c([nH]c4ccccc34)C2)cc1	11.8	21	
NC(=O)c1ccc(-c2nc(-c3ccccn3)c(-c3ccc4c(c3)OCO4)[nH]2)cc1 [SB-431542]			IC50 [3]: 0.5 µM
CC1c2[nH]c3ccc(O)cc3c2CCN1C(=O)Cc1ccccc1 (stereo unspecified)	11.2	8	
O=C(c1cccs1)N1CCc2c([nH]c3ccccc23)C1	2.2	9	
COc1cc2ncnc(Nc3ccc(F)c(Cl)c3)c2cc1OCCCN1CCOCC1 [GEFITINIB]			Activity (Mus musculus [4]): Toxic; Activity (A549 [5]): Active
COC(=O)CC1c2[nH]c3ccccc3c2CCN1C(=O)Cc1ccccc1 (stereo unspecified)	18.2		
O=C(Cc1ccccc1)N1CCc2c([nH]c3ccc(F)cc23)C1		78	IC50 [6]: 7.09 µM; IC50 [7]: 6.19 µM; IC50 (A549 [8]): 4.85 µM
O=C(Cc1ccc(O)c(O)c1)N1CCc2c([nH]c3ccccc23)C1	21	26	
O=C(Cc1ccccc1)N1CCc2c([nH]c3ccc(Br)cc23)C1		47	
CCC1c2[nH]c3ccccc3c2CCN1C(=O)Cc1ccccc1 (stereo unspecified)	52.1	24	
O=C(O)CC1c2[nH]c3ccccc3c2CCN1C(=O)Cc1ccccc1 (stereo unspecified)	4.1	9	
CCN(CC)c1ccc(CC(=O)N2CCc3c([nH]c4ccccc34)C2)cc1	49	18	

Now from value to molecule, other results behind:

inhibition [2] [%]	Structure (SMILES)	inhibition at 10 µM [1] [%]	further results
11.8	O=C(Cc1ccc(F)cc1)N1CCc2c([nH]c3ccccc23)C1	21	
10.3	O=C(Cc1ccccc1)N1CCc2c([nH]c3ccccc23)C1c1ccccc1 (stereo unspecified)	10	
31.1	O=C(CCc1ccccc1)N1CCc2c([nH]c3ccccc23)C1	48	
7.9	O=C(Cc1ccc(Cl)cc1)N1CCc2c([nH]c3ccccc23)C1	33	
58.8	CC(C)(C)OC(=O)NC(C(=O)N1CCc2c([nH]c3ccccc23)C1)c1ccccc1 (stereo unspecified)	31	
9.5	O=C(c1ccccc1)N1CCc2c([nH]c3ccccc23)C1	7	
18.1	Nc1ccc(CC(=O)N2CCc3c([nH]c4ccccc34)C2)cc1	8	
50.1	O=C(Cc1ccc(CBr)cc1)N1CCc2c([nH]c3ccccc23)C1	26	
64.2	O=C(Cc1ccc(O)cc1)N1CCc2c([nH]c3ccccc23)C1	39	
10.9	NC(C(=O)N1CCc2c([nH]c3ccccc23)C1)c1ccccc1 (stereo unspecified)	11	
12.9	O=C(C(O)c1ccccc1)N1CCc2c([nH]c3ccccc23)C1 (stereo unspecified)	28	
19.7	O=C(Cc1ccccc1O)N1CCc2c([nH]c3ccccc23)C1	33	
44.3	CC(C)(C)OC(=O)NC(Cc1ccccc1)C(=O)N1CCc2c([nH]c3ccccc23)C1 (stereo unspecified)	0	
1.1	O=C(c1ccccn1)N1CCc2c([nH]c3ccccc23)C1	4	
29.1	O=C(Cc1cccc(O)c1)N1CCc2c([nH]c3ccccc23)C1	11	
72.4	O=C(Cc1ccccc1)N1CCc2c([nH]c3ccccc23)C1	59	IC50 (A549 [9]): < 0.5 µM; Activity (NCI-H1299 [10]): Active; Activity (NCI-H1299 [11]): Active; IC50 [6]: 5.87 µM; IC50 (A549 [12]): 0.1 µM; IC50 [13]: 0.1 µM; Activity (NCI-H1299 [14]): Active; IC50 [7]: 8.07 µM; Activity (A549 [15]): Active; IC50 [3]: < 0.5 µM; IC50 (A549 [8]): 7.9 µM; Activity (4T1): Dose-dependent effect; Activity (A549 [16]): Active; Activity (Mus musculus [17]): Toxic
12.3	O=C(N1CCc2c([nH]c3ccccc23)C1)C(O)(c1ccccc1)c1ccccc1	0	
